Converted amounts (≈) assume the structure as drawn.
What was measured:
Format in all cases: functional
[1] = system: Staphylococcus aureus; test: Antibacterial activity against Staphylococcus aureus ATCC […] after 18 to 24 hrs by twofold serial dilution method
How it was run: (§1)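 MIC determined by the standard twofold serial dilution method on agar media, screening against Gram-positive and Gram-negative strains. Levofloxacin and gemifloxacin were run alongside as reference drugs.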

[2] = system: Staphylococcus aureus; test: Antibacterial activity against methicillin-resistant Staphylococcus aureus 08-1 after 18 to 24 hrs by twofold serial dilution method
How it was run: (§2)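 Standard twofold serial agar dilution method on agar media for MIC determination. Screened against representative Gram-positive and Gram-negative strains. Levofloxacin and GMFX served as control drugs.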

[3] = system: Staphylococcus aureus; test: Antibacterial activity against methicillin-sensitive Staphylococcus aureus 08-2 after 18 to 24 hrs by twofold serial dilution method; how it was run: as §2
[4] = system: Staphylococcus epidermidis; test: Antibacterial activity against methicillin-resistant Staphylococcus epidermidis 09-2 after 18 to 24 hrs by twofold serial dilution method; how it was run: as §2
[5] = system: Staphylococcus epidermidis; test: Antibacterial activity against methicillin-resistant Staphylococcus epidermidis 09-3 after 18 to 24 hrs by twofold serial dilution method; how it was run: as §2
[6] = system: Staphylococcus epidermidis; test: Antibacterial activity against methicillin-resistant Staphylococcus epidermidis 09-4 after 18 to 24 hrs by twofold serial dilution method; how it was run: as §2
[7] = system: Staphylococcus epidermidis; test: Antibacterial activity against methicillin-sensitive Staphylococcus epidermidis 09-3 after 18 to 24 hrs by twofold serial dilution method; how it was run: as §2
[8] = system: Staphylococcus epidermidis; test: Antibacterial activity against methicillin-sensitive Staphylococcus epidermidis 09-6 after 18 to 24 hrs by twofold serial dilution method; how it was run: as §2
[9] = system: Streptococcus pneumoniae; test: Antibacterial activity against Streptococcus pneumoniae 08-2 after 18 to 24 hrs by twofold serial dilution method; how it was run: as §1
[10] = system: Streptococcus pneumoniae; test: Antibacterial activity against Streptococcus pneumoniae 08-4 after 18 to 24 hrs by twofold serial dilution method; how it was run: as §1
[11] = system: Enterococcus faecium; test: Antibacterial activity against Enterococcus faecium 08-2 after 18 to 24 hrs by twofold serial dilution method; how it was run: as §1
[12] = system: Enterococcus faecium; test: Antibacterial activity against Enterococcus faecium 08-7 after 18 to 24 hrs by twofold serial dilution method; how it was run: as §1
[13] = system: Enterococcus faecalis; test: Antibacterial activity against Enterococcus faecalis 08-10 after 18 to 24 hrs by twofold serial dilution method; how it was run: as §1
[14] = system: Enterococcus faecalis; test: Antibacterial activity against Enterococcus faecalis 08-12 after 18 to 24 hrs by twofold serial dilution method; how it was run: as §1
[15] = system: Escherichia coli; test: Antibacterial activity against Escherichia coli ATCC 25922 after 18 to 24 hrs by twofold serial dilution method; how it was run: as §1
[16] = system: Escherichia coli; test: Antibacterial activity against Escherichia coli 08-21 after 18 to 24 hrs by twofold serial dilution method; how it was run: as §1
[17] = system: Escherichia coli; test: Antibacterial activity against Escherichia coli 08-22 after 18 to 24 hrs by twofold serial dilution method; how it was run: as §1
[18] = system: Klebsiella pneumoniae; test: Antibacterial activity against Klebsiella pneumoniae 09-21 after 18 to 24 hrs by twofold serial dilution method; how it was run: as §1
[19] = system: Klebsiella pneumoniae; test: Antibacterial activity against Klebsiella pneumoniae 09-22 after 18 to 24 hrs by twofold serial dilution method; how it was run: as §1
[20] = system: Klebsiella pneumoniae; test: Antibacterial activity against Klebsiella pneumoniae 09-23 after 18 to 24 hrs by twofold serial dilution method; how it was run: as §1
[21] = system: Pseudomonas aeruginosa; test: Antibacterial activity against Pseudomonas aeruginosa ATCC 27853 after 18 to 24 hrs by twofold serial dilution method; how it was run: as §1
[22] = system: Pseudomonas aeruginosa; test: Antibacterial activity against Pseudomonas aeruginosa 09-32 after 18 to 24 hrs by twofold serial dilution method; how it was run: as §1
[23] = system: Pseudomonas aeruginosa; test: Antibacterial activity against Pseudomonas aeruginosa 09-33 after 18 to 24 hrs by twofold serial dilution method; how it was run: as §1
[24] = system: Pseudomonas aeruginosa; test: Antibacterial activity against Pseudomonas aeruginosa 09-34 after 18 to 24 hrs by twofold serial dilution method; how it was run: as §1
[25] = system: Pseudomonas aeruginosa; test: Antibacterial activity against Pseudomonas aeruginosa 09-35 after 18 to 24 hrs by twofold serial dilution method; how it was run: as §1
[26] = system: Enterococcus faecium; test: Ratio of compound MIC to levofloxacin MIC for Enterococcus faecium 08-7
[27] = system: Klebsiella pneumoniae; test: Ratio of compound MIC to levofloxacin MIC for Klebsiella pneumoniae 09-22
[28] = system: Enterococcus faecium; test: Ratio of compound MIC to gemifloxacin MIC for Enterococcus faecium 08-7
[29] = system: Klebsiella pneumoniae; test: Ratio of compound MIC to gemifloxacin MIC for Klebsiella pneumoniae 09-22
[30] = system: Streptococcus pneumoniae; test: Ratio of compound MIC to levofloxacin MIC for Streptococcus pneumoniae

SMILES	MIC [1]	MIC [2]	MIC [3]	MIC [4]	MIC [5]	MIC [6]	MIC [7]	MIC [8]	MIC [9]	MIC [10]	MIC [11]	MIC [12]	MIC [13]	MIC [14]	MIC [15]	MIC [16]	MIC [17]	MIC [18]	MIC [19]	MIC [20]	further results
CCO/N=C(/N)C1CN(c2c(F)cc3c(=O)c(C(=O)O)cn4c3c2OC[C@@H]4C)C/C1=N\OC (stereo partly specified)	0.125 µg/mL (≈ 0.271 µM)	0.06 µg/mL (≈ 0.13 µM)	0.125 µg/mL (≈ 0.271 µM)	0.06 µg/mL (≈ 0.13 µM)	0.06 µg/mL (≈ 0.13 µM)	0.06 µg/mL (≈ 0.13 µM)	0.06 µg/mL (≈ 0.13 µM)	0.06 µg/mL (≈ 0.13 µM)	8 µg/mL (≈ 17.3 µM)	8 µg/mL (≈ 17.3 µM)	> 128 µg/mL	0.06 µg/mL (≈ 0.13 µM)	128 µg/mL (≈ 277 µM)	> 128 µg/mL	128 µg/mL (≈ 277 µM)	> 128 µg/mL	> 128 µg/mL	> 128 µg/mL	0.5 µg/mL (≈ 1.08 µM)	> 128 µg/mL	MIC [21]: 16 µg/mL (≈ 34.7 µM); MIC [22]: 16 µg/mL (≈ 34.7 µM); MIC [23]: > 128 µg/mL; MIC [24]: > 128 µg/mL; MIC [25]: 16 µg/mL (≈ 34.7 µM); Ratio [26]: 32; Ratio [27]: 16; Ratio [28]: 32; Ratio [29]: 16
CCO/N=C1\CN(c2nc3c(cc2F)c(=O)c(C(=O)O)cn3C2CC2)CC1/C(N)=N\O (stereo unspecified)	0.25 µg/mL (≈ 0.578 µM)	0.25 µg/mL (≈ 0.578 µM)	0.25 µg/mL (≈ 0.578 µM)	0.25 µg/mL (≈ 0.578 µM)	0.25 µg/mL (≈ 0.578 µM)	0.25 µg/mL (≈ 0.578 µM)	0.25 µg/mL (≈ 0.578 µM)	0.25 µg/mL (≈ 0.578 µM)	0.25 µg/mL (≈ 0.578 µM)	0.25 µg/mL (≈ 0.578 µM)	> 128 µg/mL	> 128 µg/mL	> 128 µg/mL	0.25 µg/mL (≈ 0.578 µM)	> 128 µg/mL	> 128 µg/mL	> 128 µg/mL	> 128 µg/mL	> 128 µg/mL	> 128 µg/mL	MIC [21]: > 128 µg/mL; MIC [22]: > 128 µg/mL; MIC [23]: > 128 µg/mL; MIC [24]: > 128 µg/mL; MIC [25]: > 128 µg/mL; Ratio [30]: 8
CCO/N=C1\CN(c2c(F)cc3c(=O)c(C(=O)O)cn(CC)c3c2F)CC1/C(N)=N\OC (stereo unspecified)	1 µg/mL (≈ 2.22 µM)	0.25 µg/mL (≈ 0.554 µM)	8 µg/mL (≈ 17.7 µM)	8 µg/mL (≈ 17.7 µM)	0.25 µg/mL (≈ 0.554 µM)	0.125 µg/mL (≈ 0.277 µM)	0.125 µg/mL (≈ 0.277 µM)	0.25 µg/mL (≈ 0.554 µM)	0.25 µg/mL (≈ 0.554 µM)	0.25 µg/mL (≈ 0.554 µM)	> 128 µg/mL	> 128 µg/mL	> 128 µg/mL	> 128 µg/mL	> 128 µg/mL	> 128 µg/mL	> 128 µg/mL	> 128 µg/mL	8 µg/mL (≈ 17.7 µM)	> 128 µg/mL	MIC [21]: 128 µg/mL (≈ 284 µM); MIC [22]: > 128 µg/mL; MIC [23]: > 128 µg/mL; MIC [24]: > 128 µg/mL; MIC [25]: > 128 µg/mL; Ratio [30]: 8
CCn1cc(C(=O)O)c(=O)c2cc(F)c(N3C/C(=N\OC)C(/C(N)=N\OC)C3)c(F)c21 (stereo unspecified)	0.25 µg/mL (≈ 0.572 µM)	0.25 µg/mL (≈ 0.572 µM)	0.25 µg/mL (≈ 0.572 µM)	2 µg/mL (≈ 4.57 µM)	0.25 µg/mL (≈ 0.572 µM)	0.25 µg/mL (≈ 0.572 µM)	0.25 µg/mL (≈ 0.572 µM)	0.5 µg/mL (≈ 1.14 µM)	1 µg/mL (≈ 2.29 µM)	1 µg/mL (≈ 2.29 µM)	> 128 µg/mL	> 128 µg/mL	> 128 µg/mL	> 128 µg/mL	128 µg/mL (≈ 293 µM)	> 128 µg/mL	> 128 µg/mL	> 128 µg/mL	1 µg/mL (≈ 2.29 µM)	> 128 µg/mL	MIC [21]: 128 µg/mL (≈ 293 µM); MIC [22]: > 128 µg/mL; MIC [23]: > 128 µg/mL; MIC [24]: > 128 µg/mL; MIC [25]: > 128 µg/mL

— ChEMBL document CHEMBL1287651, “Synthesis and in vitro antibacterial activity of fluoroquinolone derivatives containing 3-(N'-alkoxycarbamimidoyl)-4-(alkoxyimino) pyrrolidines” (2010)
